KLK7 zymogen act – activates the human kallikrein-7 zymogen | 0.9% of 370,000 active | purified proKLK7, EDANS-DABCYL substrate fluorescence; 100% is mature enzyme control, 0% vehicle | P49862 | activation, % at 7 µM;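 active = activation above the mean of all tested compounds plus 3 SD, computed per campaign excluding outliers beyond control limits, cut at about 13% in these data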
Runt-CBFb FRET – blocks binding of human RUNX1 Runt domain to CBFb. inhibition, % at 20 µM. AID 1496. 0.46% of 220,000 active. Q01196+Q13951. Cerulean-Runt/Venus-CBFb FRET ratio 530/480, 1 h;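 active = inhibition over about 50% at 20 µM in the single-dose screen, limit read from the data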;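 note: 0% = DMSO wells and 100% = excess unlabeled CBFb competitor control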
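Reagent – Venus-CBFb binding partner, 100 nM · Assay system – Cerulean-tagged RUNX1 Runt domain (FRET donor) fusion protein · Input – 100 nM per protein · Incubation – two 1 h room-temperature incubations shielded from light · Measured by – FRET fluorescence · Medium – Tris buffer pH 7.5 with salts and BSA · Benchmarks – unlabeled CBFb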
AI-2 QS modul – Vibrio harveyi AI-2 quorum sensing modulation; Vibrio harveyi JMH597 AI-2 luminescence/OD600 ratio, 9 h; hits give low values; strain lacks LuxN and CqsS sensors; 0 = neutral-control median; activity change, % at 7.5 µM; 0.4% of 300,000 active; AID 2094; in the data active = activity change below about -75%, passing the limit was not always enough; inconclusive = no clear call, values can overlap the other calls;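 note: luminescence divided by OD600 gain over 9 h not by final OD600 alone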
Runt-SMMHC FRET – inhibitors of human RUNX1 Runt domain binding to CBFb-SMMHC. 0.74% of 220,000 active. Cerulean-Runt/Venus-CBFb-SMMHC FRET ratio 530/480, 1 h. AID 1434. inhibition, % at 20 µM. Q01196+Q13951;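 active = mean inhibition across duplicate retests at 20 µM reaching about 50%, limit read from the data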;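 note: 0% = DMSO wells and 100% = wells with excess untagged CBFb-SMMHC; inhibitors lower the FRET ratio by blocking Runt binding to CBFb-SMMHC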
Wee1 stabilizer – human Wee1 degradation inhibition, primary screen; HeLa Luc-Wee1K328M stability, luciferase luminescence; 100% = proteasome inhibitor MG132 effect; reporter increase, % at 5 µM; 1.2% of 220,000 active;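 active = activation above the mean of all tested compounds plus 3 SD, set per screening run, cut at about 8.8% in these data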;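 note: cells exposed to compound for 20 h before luminescence read; 0% = DMSO alone and 100% = MG132 at 30 µM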
Target sequence (P30291 whole entry K328M): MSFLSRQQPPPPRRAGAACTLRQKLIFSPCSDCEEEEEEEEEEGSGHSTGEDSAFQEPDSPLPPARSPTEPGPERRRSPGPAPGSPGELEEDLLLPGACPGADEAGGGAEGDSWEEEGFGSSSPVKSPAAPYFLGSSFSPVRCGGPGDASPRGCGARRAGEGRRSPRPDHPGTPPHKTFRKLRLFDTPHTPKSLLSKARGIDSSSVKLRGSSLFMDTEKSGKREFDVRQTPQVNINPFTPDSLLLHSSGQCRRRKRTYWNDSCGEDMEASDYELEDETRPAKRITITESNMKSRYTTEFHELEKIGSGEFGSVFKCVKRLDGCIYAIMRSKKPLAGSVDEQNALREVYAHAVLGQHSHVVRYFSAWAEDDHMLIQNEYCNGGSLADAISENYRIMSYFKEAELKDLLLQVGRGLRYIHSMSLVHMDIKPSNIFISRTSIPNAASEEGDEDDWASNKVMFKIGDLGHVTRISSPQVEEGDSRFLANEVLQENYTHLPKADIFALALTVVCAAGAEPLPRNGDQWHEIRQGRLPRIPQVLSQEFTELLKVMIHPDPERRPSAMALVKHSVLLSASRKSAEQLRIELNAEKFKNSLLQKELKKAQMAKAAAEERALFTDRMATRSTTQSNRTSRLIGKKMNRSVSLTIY
RanGTP-Imp inh – inhibitors of RanGTP-importin-beta interaction, primary screen, biochemical, FRET, CFP-Ran, YFP-importin-beta, homogeneous | cell-free CFP-Ran/YFP-importin-beta FRET ratio | inhibition, % (concentration not given with the values) | 1.1% of 300,000 active | AID 2216;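 active = more than half of the replicate wells show a fall in the fluorescence ratio signal beyond about 16%, limit read from the data, passing the limit was not always enough; inconclusive = exactly half of the replicate wells pass the set limit; inactive = fewer than half of replicates pass the limit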;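 note: 0% = DMSO wells and 100% = Ran loaded with GDP instead of GTP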
JMH597 growth rt – retest Vibrio harveyi JMH597 growth inhibition; shares compounds with AI-2 QS modul; OD600 absorbance, 9 h; lacks LuxN and CqsS sensors; growth inhibition, % at 7.5 µM; 1% of 750 active;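 active = every replicate shows growth inhibition above 50%; inconclusive = at least half, but not all, replicates pass that cutoff; inactive = fewer than half of replicates pass it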
BB721 const-QS lum – retest counter-screen: BB721 constitutive quorum sensing luminescence decrease; shares compounds with AI-2 QS modul; Vibrio harveyi BB721 luminescence, 9 h; inhibition, % at 7.5 µM; 95% of 750 active; AID 2727;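 active = inhibition above about 80% in every replicate, not just on average, limit read from the data; inconclusive = at least half of replicates past the limit, but not all; inactive = fewer than half of replicates past the limit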
BB721 growth – retest Vibrio harveyi BB721 growth inhibition; shares compounds with AI-2 QS modul; growth inhibition, % at 7.5 µM; OD600 absorbance, 9 h; 3% of 750 active;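 active = every replicate shows growth inhibition above 50%; inconclusive = at least half but not all replicates above 50% inhibition; inactive = under half of replicates above 50% inhibition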
JMH597 AI-2 mod – Vibrio harveyi AI-2 signaling luminescence modulation – JMH597 strain, confirmation; inhibition, % at 7.5 µM; AID 2736; Vibrio harveyi JMH597 AI-2 quorum sensing luminescence, 9 h; luxN and CqsS knockout, AI-2 only; 97% of 750 active; shares compounds with AI-2 QS modul;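 active = every replicate shows more than 75% inhibition of signal versus neutral control wells; inconclusive = half to three quarters of replicates exceed 75% inhibition; inactive = fewer than half of replicates exceed 75% inhibition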
Active calls of the source: *; ? = inconclusive; . = no result given. Only some compounds are listed: those with a hit (about 2.9% of all), similar ones and a draw of the others.

SMILES | KLK7 zymogen act | Runt-CBFb FRET | AI-2 QS modul | Runt-SMMHC FRET | Wee1 stabilizer | RanGTP-Imp inh | JMH597 growth rt | BB721 const-QS lum | BB721 growth | JMH597 AI-2 mod
CN(C)S(=O)(=O)c1ccc(C(=O)OCCc2ccccc2)cc1 | 0 | . | -92* | . | . | -6 | 3 | 96* | 18 | 98*
O=C(Nc1cccc(Cl)c1)OCc1cnc(Cl)s1 | 0 | 0 | ? | 0 | 3 | -6 | 18 | 92* | 22 | 92*
COc1ccc(Cc2nnc(CCc3ccccc3)s2)cc1 | 0 | . | ? | . | . | -1 | -31 | 78* | -33 | 86*
O=C(CN1C(=O)NC2(CCOc3ccccc32)C1=O)Nc1ccc(F)c(F)c1F (configuration not stated) | 0 | -1 | -79* | 0 | 3 | -1 | -6 | 87* | -8 | 91*
CC(C)c1ccc(NC(=O)CSc2nc3ncccc3[nH]2)cc1 | 0 | . | -83* | . | . | 4 | 25 | 93* | 18 | 95*
O=C(CN1C(=O)NC2(CCc3ccccc32)C1=O)Nc1cccc(F)c1 (configuration not stated) | -1 | . | -84* | . | . | 0 | -2 | 92* | 16 | 95*
Clc1cccc(CSc2nnc(-c3c[nH]c4ccccc34)o2)c1 | 1 | 0 | -88* | -2 | 2 | -1 | 22 | 93* | 22 | 95*
O=C(CSc1n[nH]c(=O)n1C1CC1)Nc1ccc(Cl)c(Cl)c1 | 0 | 2 | -83* | -2 | 3 | ? | -16 | 88* | -7 | 91*
O=C(CSc1ncc(-c2ccccc2)[nH]1)Nc1ccccc1 | 0 | -1 | -82* | 0 | -2 | -1 | 16 | 93* | 23 | 94*
N#CC1=C(N)C(C#N)(C#N)C(c2cccnc2)C2CC(c3ccccc3)CC=C12 (configuration not stated) | . | -44 | 25 | -1 | -4 | -43 | . | . | . | .
Cc1ccc(OCCC(=O)Nc2ccc(F)c(Cl)c2)cc1 | 0 | -8 | -78* | -10 | 4 | -2 | -3 | 68 | 6 | ?
O=C(COC(=O)c1ccccc1F)Nc1ccc2c(c1)OCCO2 | 0 | . | . | . | . | . | . | . | . | .
Cc1ccc(CN2CCN(CC(=O)N/N=C/c3ccc(C)o3)CC2)cc1 | 0 | 2 | . | -1 | 2 | 3 | . | . | . | .
COc1ccc(-n2nc(C(=O)NCC(=O)NCCC3=CCCCC3)c3ccccc3c2=O)cc1 | 1 | . | 33 | . | . | 4 | . | . | . | .
Nc1cc(Oc2ccc(Cl)cc2Cl)nc(N)n1 | 0 | . | -95* | . | . | 2 | 9 | 99* | -15 | 99*
Cc1cccc(/C(N)=N/OC(=O)c2cccc3ccccc23)c1 | -1 | . | -85* | . | . | 1 | 62 | 97* | ? | 98*
Cc1ccc(-c2csc(=S)[nH]2)cc1 | 0 | 39 | -31 | 43 | -4 | 0 | . | . | . | .
c1ccc(C2COC(c3cccs3)=N2)cc1 (configuration not stated) | 1 | 0 | -1 | 1 | -2 | 4 | . | . | . | .
COc1ccc(OCC(=O)Nc2ccc(S(=O)(=O)Nc3cc(C)on3)cc2)cc1 | 0 | . | -84* | . | . | -1 | -9 | 91* | 20 | 92*
O=C1CCN(Cc2ccccc2)C(=S)N1 | 0 | . | . | . | . | . | . | . | . | .
O=C(CN1C(=O)c2ccccc2S1(=O)=O)Nc1ccc(S(=O)(=O)N2CCCC2)cc1 | 0 | 2 | -95* | 0 | 0 | 9 | 13 | 98* | 29 | 98*
CCN(CC(=O)Nc1cc(Cl)cc(Cl)c1)CC(=O)NC1CCS(=O)(=O)C1 (configuration not stated) | 0 | . | . | . | . | . | . | . | . | .
Cc1cnccc1CNC(=O)CC1C(=O)NCCN1CC(C)(C)C (configuration not stated) | 1 | 1 | 0 | -4 | -3 | ? | . | . | . | .
CC(C)[C@H](NC(=O)c1ccco1)C(=O)N1CCC[C@H]1C(=O)NCc1ccccc1 | 1 | . | . | . | . | . | . | . | . | .
c1ccc(NCCCNc2ccccc2)cc1 | 1 | -1 | -81* | -4 | -1 | -3 | 0 | 93* | 4 | 93*
SMILES | KLK7 zymogen act | Runt-CBFb FRET | AI-2 QS modul | Runt-SMMHC FRET | Wee1 stabilizer | RanGTP-Imp inh | JMH597 growth rt | BB721 const-QS lum | BB721 growth | JMH597 AI-2 mod
COC(=O)/C=C/C(=O)Nc1ccc(O)c(Cl)c1 | 0 | 0 | -93* | 2 | -1 | ? | 22 | 96* | 42 | 95*
Cc1c(-c2ccn[nH]2)cc(NC(=O)c2ccc(Cl)cc2)c(=O)n1N | 1 | -1 | 14 | -1 | -2 | -4 | . | . | . | .
N/C(=N\OC(=O)COc1ccccc1)c1cccnc1 | 0 | . | -88* | . | . | -2 | 25 | 95* | 19 | 97*
CS/C(Nc1cc(Cl)ccc1Cl)=C(/C#N)C(=O)c1ccco1 | 0 | -1 | 12 | 0 | 0 | -2 | . | . | . | .
O=S(=O)(CC1NCCc2ccccc21)NCCc1ccccc1 (configuration not stated) | 0 | . | . | . | . | . | . | . | . | .
Cc1cccc(CSc2nnc(-c3ccccn3)n2N)c1 | 0 | 0 | -90* | 5 | 0 | 1 | -4 | 92* | 3 | 94*
Cc1nn(CC(=O)Nc2cccnc2)c(=O)c2ccccc12 | 0 | -1 | -95* | 3 | 2 | -6 | -1 | 98* | -9 | 99*
Cc1ccc(S(=O)(=O)N/N=C\C=C\c2ccccc2)cc1 | 0 | -1 | -98* | 7 | -2 | 0 | 51 | 100* | 25 | 100*
CC(C)=CCN1CCN(Cc2c[nH]c3ccccc23)CC1CCO (configuration not stated) | 0 | . | 3 | . | . | -2 | . | . | . | .
COc1ccc(CN2C[C@@H](CO)O[C@@H](n3cnc4c(NCc5ccc(F)cc5)ncnc43)C2)cc1 | 0 | . | . | . | . | . | . | . | . | .
c1ccc(CSc2nnc(-c3cccs3)o2)cc1 | 0 | -1 | -90* | -4 | 5 | -4 | -1 | 97* | -10 | 98*
COC(=O)c1ccccc1NS(=O)(=O)c1ccc(Cl)nc1 | -1 | 0 | 13 | 0 | 1 | 2 | . | . | . | .
CCNC(=O)c1ccccc1-c1nc(-c2ccccc2)no1 | 0 | 1 | 11 | 2 | -4 | 2 | . | . | . | .
O=C(CCCOc1ccccc1)Nc1cccc(S(=O)(=O)N2CCCCCC2)c1 | -1 | . | . | . | . | . | . | . | . | .
